The subject of one series is RT-4. In words: Growth inhibition of human RT4 cells at 500 uM measured after 1 hr by Celltiter-Glo luminescent cell viability assay relative to control. In kind it is functional. Conditions: RT-4, 1 h, read-out: GI. An outline of the steps: (§1)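 Cells seeded 10000/well, 24 h, then exposed in ATCC-recommended medium to 62.5–2000 μM (two-fold steps) or vehicle for the set time (5–60 min), then normal medium. After 24 h, plates equilibrated 30 min at room temperature, CellTiter-Glo added, 2 min at room temperature, luminescence read. Survival relative to vehicle control; quadruplicate.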
(ATP-based viability assays read luminescence as a measure of living cells.)

Series [1] deals with RT-112. The experiment in a line: Growth inhibition of human RT112 cells measured after 1 hr by Celltiter-Glo luminescent cell viability assay. The conditions noted are these: RT-112, 1 h. Format: functional. An outline of the steps: as §1
For another series, the system named is HL-60(TB). In words: Growth inhibition of human HL-60(TB) cells assessed as growth percent at 10 uM incubated for 48 hrs by sulforhodamine B assay relative to control. Conditions: HL-60, 48 h, read-out: Activity. Format: functional. (In general: The SRB assay estimates cell density from bound dye.)
The next series has as its system EKVX. In words: Growth inhibition of human EKVX cells assessed as growth percent at 10 uM incubated for 48 hrs by sulforhodamine B assay relative to control. Format: functional. The conditions noted are these: read-out: Activity.
The next series has as its system HOP-62. The experiment in a line: Growth inhibition of human HOP62 cells assessed as growth percent at 10 uM incubated for 48 hrs by sulforhodamine B assay relative to control. In kind it is functional. The conditions noted are these: HOP-62, 48 h, read-out: Activity.
The next series deals with COLO 205. In words: Growth inhibition of human COLO205 cells assessed as growth percent at 10 uM incubated for 48 hrs by sulforhodamine B assay relative to control. Conditions: COLO 205, 48 h, read-out: Activity. Format: functional.
The next series concerns HCT-116. In words: Growth inhibition of human HCT116 cells assessed as growth percent at 10 uM incubated for 48 hrs by sulforhodamine B assay relative to control. In kind it is functional. The conditions noted are these: HCT-116, 48 h, read-out: Activity.
The subject of a further series is KM12. The experiment in a line: Growth inhibition of human KM12 cells assessed as growth percent at 10 uM incubated for 48 hrs by sulforhodamine B assay relative to control. Format: functional. Conditions: KM12, 48 h, read-out: Activity.
A further series has as its system SNB-19. The experiment in a line: Growth inhibition of human SNB19 cells assessed as growth percent at 10 uM incubated for 48 hrs by sulforhodamine B assay relative to control. Format: functional. Conditions: SNB-19, 48 h, read-out: Activity.
Another series relates to Malme-3M. In words: Growth inhibition of human MALME-3M cells assessed as growth percent at 10 uM incubated for 48 hrs by sulforhodamine B assay relative to control. Conditions: read-out: Activity. In kind it is functional.
For another series, the system named is SK-MEL-2. In words: Growth inhibition of human SK-MEL-2 cells assessed as growth percent at 10 uM incubated for 48 hrs by sulforhodamine B assay relative to control. In kind it is functional. Conditions: SK-MEL-2, 48 h, read-out: Activity.
The test system of a further series is OVCAR-3. In words: Growth inhibition of human OVCAR3 cells assessed as growth percent at 10 uM incubated for 48 hrs by sulforhodamine B assay relative to control. Format: functional. Conditions: OVCAR-3, 48 h, read-out: Activity.
The subject of a further series is OVCAR-8. The experiment in a line: Growth inhibition of human OVCAR8 cells assessed as growth percent at 10 uM incubated for 48 hrs by sulforhodamine B assay relative to control. Format: functional. Conditions: OVCAR-8, 48 h, read-out: Activity.
The subject of another series is CAKI-1. The experiment in a line: Growth inhibition of human Caki1 cells assessed as growth percent at 10 uM incubated for 48 hrs by sulforhodamine B assay relative to control. Format: functional. The conditions noted are these: CAKI-1, 48 h, read-out: Activity.
Series [2] has as its system RT-112. In words: Anticlonogenic activity against human RT112 cells assessed as no colony formation at 250 to 500 uM incubated for 1 hr measured after culturing in normal medium for 10 days by crystal violet staining assay. In kind it is functional, cell-based. Put shortly: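 Cells seeded at 500/well, treated 24 h later with 250 or 500 μM drug or vehicle for 1 h. Cells were then grown in normal media for 10 days, stained with 0.5% crystal violet in 20% MeOH/water at 4 °C for 5 min, washed, dried and imaged. Run in triplicate.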

The test system of a further series is DU-145. In words: Growth inhibition of human DU145 cells assessed as growth percent at 10 uM incubated for 48 hrs by sulforhodamine B assay relative to control. In kind it is functional. The conditions noted are these: DU-145, 48 h, read-out: Activity.
For another series, the system named is MCF7. The experiment in a line: Growth inhibition of human MCF7 cells assessed as growth percent at 10 uM incubated for 48 hrs by sulforhodamine B assay relative to control. Format: functional. The conditions noted are these: MCF7, 48 h, read-out: Activity.
The next series deals with T47D. The experiment in a line: Growth inhibition of human T47D cells assessed as growth percent at 10 uM incubated for 48 hrs by sulforhodamine B assay relative to control. In kind it is functional. The conditions noted are these: read-out: Activity.
The subject of another series is MDA-MB-468. In words: Growth inhibition of human MDA-MB-468 cells assessed as growth percent at 10 uM incubated for 48 hrs by sulforhodamine B assay relative to control. Format: functional. The conditions noted are these: MDA-MB-468, 48 h, read-out: Activity.
Series [3] deals with RT-112. In words: Induction of apoptosis in human RT112 cells assessed as increase in caspase 9 cleavage at 250 uM incubated for 1 hr and measured immediately after treatment by Western blot analysis. Format: functional, cell-based. Put shortly:
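RT112 seeded 300,000/well; after 24 h, 250 or 500 μM or vehicle. Cells plus floating debris harvested immediately or 24 h after treatment, lysed in RIPA with protease inhibitors. About 30 μg protein heated 10 min at 95 °C with DTT, run on SDS-PAGE. Immunoblotted for PARP and caspase 9, Ran as loading control, ECL detection.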
(In general: A western blot detects proteins with antibodies after separation by electrophoresis.)

A short description of series [4]: Toxicity in anesthetized BBN-induced bladder tumor mouse model assessed as cleaved caspase 3 level in tumor adjacent normal […] at 1500 uM administered via intravesical instillation treated for 1 hr administered as 2 doses at 24 hrs interval and measured at 24 hrs after final treatment by hematoxylin and eosin staining based immunohistochemical analysis. The conditions noted are these: in vivo, other. An outline of the steps:
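Bladder tumors induced with 0.05% BBN in drinking water and confirmed by excretory μCT urography. Anesthetized (isoflurane) mice given intravesical 1500 μM or vehicle by catheter. Two 1 h doses 24 h apart. Females received 100 μL in 10% DMSO/PBS; males received doubled concentration in 50 μL of 20% DMSO/PBS. Bladder immunohistology for cleaved caspase-3.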

Series [5] has as its system Mus musculus. The experiment in a line: Antitumor activity against anesthetized BBN-induced bladder tumor mouse model assessed as increase in cleaved caspase 3 level in hyperplasia region at 1500 uM administered via intravesical instillation treated for 1 hr administered as 2 doses at 24 hrs interval and measured at 24 hrs after final treatment by hematoxylin and eosin staining based immunohistochemical analysis. In kind it is functional, organism-based.

Series [6] has as its system Mus musculus. The experiment in a line: Induction of urothelium exfoliation in anesthetized female mouse model assessed as effect on urothelial layer thickening at 750 to 1500 uM administered via intravesical instillation after bladder evacuation treated for 1 hr followed by repetition of the treatment after 24 hrs and measured at 24 hrs after final treatment by hematoxylin and eosin staining based analysis. Format: organism-based. Conditions: in vivo, other. Put shortly:
(§2)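 Female mice anesthetized, 1–3% isoflurane. Bladder evacuated, then 100 μL of 750 or 1500 μM in 10% DMSO/PBS (or vehicle) instilled by 24G angiocatheter. Catheter left in place for a 1 h dwell. Repeated after 24 h; mice sacrificed 24 h after final dose. Bladder histology read for urothelial height and layers.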

In series [7] the test system is Mus musculus. The experiment in a line: Induction of urothelium exfoliation in anesthetized female mouse model assessed as decrease in urothelial cell height at 750 to 1500 uM administered via intravesical instillation after bladder evacuation treated for 1 hr followed by repetition of the treatment after 24 hrs and measured at 24 hrs after final treatment by hematoxylin and eosin staining based analysis. Format: organism-based. Conditions: in vivo, other. Put shortly:
as §2

As usually defined, the GI50 is the concentration giving 50% growth inhibition. A lower GI50 goes with greater sensitivity of the cells.

The source made the active and inactive calls. The rule behind the calls is not given here.

Turning to `[Br-].[Br-].c1ccc([P+](CCCc2n(Cc3ccc4ccccc4c3)c3ccccc3[n+]2Cc2ccc3ccccc3c2)(c2ccccc2)c2ccccc2)cc1`, in the series on RT-4, the inhibition of growth at 500 µM came out at 100%. The compound further yielded a GI50 in the series with RT-112 [1] of 200 µM. For the same compound, the growth at 10 µM in the series on HL-60(TB) is 22.6%; in the series with EKVX, 59.4%; in the series on HOP-62 it was 61.6%; with COLO 205, 44.7%; with HCT-116, 24.2%; in the series with KM12 it was 32.2%. The growth at 10 µM in the series with SNB-19 amounted to 38.5%; in the series on Malme-3M it was 65.2%; in the series with SK-MEL-2, 100%; with OVCAR-3, 75.8%; with OVCAR-8 it was 70.2%; with CAKI-1, 79.9%. Moreover, the growth at 10 µM came to 82.1% in the series with DU-145, 73.9% in the series on MCF7, 56.9% with T47D and 34.5% in the series with MDA-MB-468. Moreover, in the series on RT-112 [2], the inhibition result was “Active”. Moreover, the result in the series on RT-112 [3] and in the series on Mus musculus [5] was Active. For the same compound, the Activity entry (in series [4]; with Mus musculus [6]; with Mus musculus [7]) was “Non-Toxic” each time.

Source of the values: ChEMBL document CHEMBL4312027, “Synthesis, characterization, and biological activity of a triphenylphosphonium-containing imidazolium salt against select bladder cancer cell lines” (Eur J Med Chem, 2020).
